Measurements published in ChEMBL document CHEMBL1137716, “Novel modifications in the series of O-(2-phthalimidoethyl)-N-substituted thiocarbamates and their ring-opened congeners as non-nucleoside HIV-1 reverse transcriptase inhibitors” (Eur J Med Chem, 2009).
Activity calls are given as the source filed them. How the calls were made is not given here.

What was measured:
[1] = Selectivity index, ratio of CC50 for human MT4 cells to EC50 for HIV1 3B; assay type: toxicity, cell-based; settings: read-out: Ratio CC50/EC50
Method in brief: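 Ratio of CC50 in mock-infected MT-4 cells to EC50 for protection from HIV-1 cytopathogenicity, both read by MTT method.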

[2] = Cytotoxicity against mock-infected human MT4 cells by MTT assay; assay type: cell-based
Method in brief: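 Mock-infected MT-4 cells, tested in parallel with the antiviral assay; viability read by MTT method; CC50 is the concentration lowering viability by 50%; mean of three separate experiments, triplicate variation under 10%.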

[3] = test system: Human immunodeficiency virus 1; assay: Antiviral activity against wild type HIV1 3B in human MT4 cells assessed as protection against viral induced cytopathogenicity by MTT assay; assay type: functional, organism-based; settings: Human immunodeficiency virus 1, 3B
Method in brief: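 MT-4 cells infected with HIV-1; 50% protection from virus-induced cytopathogenicity read by MTT method; EC50 in micromolar; mean of three separate experiments, triplicate samples varying under 10%.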

[4] = test system: Human immunodeficiency virus 1; assay: Antiviral activity against HIV1 3B Y181C/K103N double mutant in human MT4 cells assessed as protection against viral induced cytopathogenicity by MTT assay; assay type: functional, organism-based
Method in brief: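 MT-4 cells infected with HIV-1 carrying the NNRTI-resistance mutation were assayed for protection from virus-induced cytopathogenicity, read out as cell viability by MTT. EC50 is the compound concentration giving 50% protection. Values are means of three separate experiments, with variation among triplicate samples under 10%. Efavirenz served as the reference.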

SMILES	selectivity ratio [1]	CC50 [2] [µM]	EC50 [3] [µM]	Activity [4]
O=C1c2ccccc2C(=O)N1CCOC(=S)NCc1ccccc1	> 3.8	> 100	26	–
O=C(O)c1ccccc1C(=O)NCCOC(=S)Nc1c(F)cccc1F	> 2.2	> 100	45	inactive
Cc1ccc(NC(=S)OCCN2C(=O)c3ccccc3C2=O)cc1Cl	> 125	> 100	0.8	inactive
Cc1ccc(NC(=S)OC[C@@H](C)NC(=O)c2ccccc2C(=O)O)cc1	> 43.5	> 100	2.3	inactive
O=C1c2ccccc2C(=O)N1CCOC(=S)Nc1ccc(F)cc1	–	–	0.1	–
C[C@@H](COC(=S)Nc1ccc(Cl)cc1)NC(=O)c1ccccc1C(=O)O	> 43.5	> 100	2.3	inactive
COc1ccc(NC(=S)OCCNC(=O)c2ccccc2C(=O)O)cc1OC	> 6.2	> 100	16	–
CC(C)(C)CC(C)(C)NC(=S)OCCN1C(=O)c2ccccc2C1=O	> 1.7	> 100	60	inactive
Cc1ccc(NC(=S)OCCNC(=O)c2ccccc2C(=O)O)c(C)c1	> 1.9	> 100	53	–
Cc1ccc(NC(=S)OCCN2C(=O)c3ccc(C(C)(C)C)cc3C2=O)cc1	28	42	1.5	inactive
Cc1ccc(NC(=S)OCCN2C(=O)c3ccccc3C2=O)c(C)c1	> 16.7	> 100	6	–
Cc1cccc(Cl)c1NC(=S)OCCN1C(=O)c2ccccc2C1=O	> 4.3	> 100	23	–
O=C1c2ccccc2C(=O)N1CCOC(=S)NCCc1ccccc1	> 10.9	> 100	9.2	inactive
O=C1c2ccccc2C(=O)N1CCOC(=S)Nc1cc(Cl)cc(Cl)c1	> 8	> 100	12	–
O=C1c2ccccc2C(=O)N1CCOC(=S)Nc1c(F)cccc1F	> 14.3	> 100	7	inactive
Cc1ccc2c(c1)C(=O)N(CCOC(=S)Nc1ccc(C)c(Cl)c1)C2=O	165	66	0.4	inactive
C=CCNC(=S)OCCN1C(=O)c2ccccc2C1=O	–	> 100	> 100	–
O=C1c2ccccc2C(=O)N1CCOC(=S)Nc1c(Cl)cccc1Cl	> 4.8	> 100	21	–
Cc1ccc(NC(=S)OC[C@H](C)NC(=O)c2ccccc2C(=O)O)cc1	> 7.2	> 100	13.8	inactive
O=C1c2ccccc2C(=O)N1CCOC(=S)Nc1c(F)cc(F)cc1F	> 50	> 100	2	inactive
O=C1c2ccccc2C(=O)N1CCOC(=S)Nc1ccc(F)cc1F	> 200	> 100	0.5	inactive
Cc1ccc(Cl)cc1NC(=S)OCCNC(=O)c1ccccc1C(=O)O	> 3.3	> 100	30	–
Cc1ccc2c(c1)C(=O)N(CCOC(=S)Nc1ccc(Cl)cc1)C2=O	–	–	0.025	–
O=C1c2ccccc2C(=O)N1CCOC(=S)Nc1cccc(Cl)c1Cl	> 3.3	> 100	30	–
O=C1c2ccccc2C(=O)N1CCOC(=S)Nc1cc(Cl)ccc1Cl	> 2.4	> 100	42	–
Cc1ccc(Cl)cc1NC(=S)OCCN1C(=O)c2ccccc2C1=O	–	> 100	> 100	–
O=C1c2ccccc2C(=O)N1CCOC(=S)Nc1cc(F)ccc1F	> 12.5	> 100	8	inactive

SMILES	selectivity ratio [1]	CC50 [2] [µM]	EC50 [3] [µM]	Activity [4]
CCc1ccc(NC(=S)OCCN2C(=O)c3ccccc3C2=O)cc1	–	–	0.08	–
CC(=O)c1ccc(NC(=S)OCCN2C(=O)c3ccccc3C2=O)cc1	–	–	0.14	–
O=C1c2ccccc2C(=O)N1CCOC(=S)Nc1ccc(Br)cc1	–	–	0.03	–
Cc1cccc(C)c1NC(=S)OCCN1C(=O)c2ccccc2C1=O	> 1.3	> 100	75	–
COc1ccc(CCNC(=S)OCCN2C(=O)c3ccccc3C2=O)cc1OC	> 12.5	> 100	8	inactive
O=C1c2ccccc2C(=O)N1CCOC(=S)NC1CC1	–	> 100	> 100	–
COc1ccc(C)cc1NC(=S)OCCNC(=O)c1ccccc1C(=O)O	> 1.1	> 100	88	–
Cc1cc(Br)ccc1NC(=S)OCCN1C(=O)c2ccccc2C1=O	> 5.3	> 100	19	–
O=C(O)c1ccccc1C(=O)NCCOC(=S)Nc1c(F)cc(F)cc1F	> 13.9	> 100	7.2	inactive
O=C1c2ccccc2C(=O)N1CCOC(=S)Nc1c(F)c(F)cc(F)c1F	> 10	> 100	10	inactive
Cc1cc(Cl)ccc1NC(=S)OCCN1C(=O)c2ccccc2C1=O	> 3.7	> 100	27	–
CC(COC(=S)Nc1ccc(Cl)cc1)N1C(=O)c2ccccc2C1=O (racemic)	–	–	0.05	–
O=C1c2ccccc2C(=O)N1CCOC(=S)NCc1ccco1	–	> 100	> 100	inactive
O=C1c2ccccc2C(=O)N1CCOC(=S)Nc1ccccc1	–	–	1.2	–
Cc1cc(C)cc(NC(=S)OCCN2C(=O)c3ccccc3C2=O)c1	> 25	> 100	4	–
COc1ccc(NC(=S)OCCN2C(=O)c3ccccc3C2=O)cc1	–	–	0.03	–
O=C1c2ccccc2C(=O)N1CCOC(=S)NC1CCCC1	> 9.1	> 100	11	–
N#Cc1ccc(NC(=S)OCCN2C(=O)c3ccccc3C2=O)cc1	–	–	0.07	–
O=C1c2ccccc2C(=O)N1CCOC(=S)NC1CCCCCCC1	> 167	> 100	0.6	–
O=C1c2ccccc2C(=O)N1CCOC(=S)Nc1ccc([N+](=O)[O-])cc1Cl	–	> 100	> 100	–
O=C1c2ccccc2C(=O)N1CCOC(=S)Nc1ccc(I)cc1	–	–	0.02	–
O=C1c2ccccc2C(=O)N1CCOC(=S)Nc1ccc(Cl)cc1	–	–	0.04	–
Cc1ccc(NC(=S)OCCNC(=O)c2ccccc2C(=O)O)cc1Cl	> 23.2	> 100	4.3	–
O=C1c2ccccc2C(=O)N1CCOC(=S)Nc1ccc(Cl)c(C(F)(F)F)c1	10.5	84	8	–
Cc1ccc(NC(=S)OCCN2C(=O)c3ccccc3C2=O)cc1	–	–	0.02	–
COc1ccc(Cl)cc1NC(=S)OCCN1C(=O)c2ccccc2C1=O	> 2.1	> 100	48	–
O=C1c2ccccc2C(=O)N1CCOC(=S)Nc1ccc(Cl)cc1Cl	–	> 100	> 100	–
